In test [1] the test system is Rattus norvegicus. As to the kind of experiment: Androgenic activity in ORX rat model assessed as ventral prostate weight at 30 mg/kg, po administered 4 days relative to sham-treated control. The test is classed as functional, Prostate gland. The method in brief:
(§1)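 Young (immature) rats castrated, left untreated one week, then dosed daily for four days (test agents orally; testosterone propionate subcutaneously). Untreated ORX and sham-operated rats as controls. Levator ani (anabolic) and ventral prostate (androgenic) weights normalised to body weight; activity % = (W/BW treated − W/BW ORX)/(W/BW sham − W/BW ORX) × 100; A50 = dose giving 50% activity.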

Test [2] relates to Rattus norvegicus. As to the kind of experiment: Anabolic activity in ORX rat model assessed as levator ani muscle weight at 30 mg/kg, po administered 4 days relative to sham-treated control. It is filed as functional. The method in brief: as §1
For test [3], the system named is Rattus norvegicus. Put plainly: Androgenic activity in ORX rat model assessed as ventral prostate weight at 10 mg/kg, po administered 4 days relative to sham-treated control. The test is classed as functional, Prostate gland. Summed up: as §1
Test [4] has as its system Rattus norvegicus. As to the kind of experiment: Anabolic activity in ORX rat model assessed as levator ani muscle weight at 10 mg/kg, po administered 4 days relative to sham-treated control. The test is classed as functional. Summed up: as §1
The test system of test [5] is Rattus norvegicus. As to the kind of experiment: Androgenic activity in sc dosed ORX rat model assessed as maximum effect on ventral prostate weight administered 4 days relative to sham-treated control. It is filed as functional, Prostate gland. The method in brief:
as §1

Test [6] has as its system Rattus norvegicus. As to the kind of experiment: Anabolic activity in sc dosed ORX rat model assessed as maximum effect on levator ani muscle weight administered 4 days relative to sham-treated control. The test is classed as functional. Summed up: as §1
Test [7] relates to Rattus norvegicus. Put plainly: Androgenic activity in sc dosed ORX rat model assessed as dose required to induce 50% effect on ventral prostate weight administered 4 days. The test is classed as functional, Prostate gland. The method in brief:
as §1

Test [8] concerns Rattus norvegicus. As to the kind of experiment: Anabolic activity in sc dosed ORX rat model assessed as dose required to induce 50% effect on levator ani muscle weight administered 4 days. The test is classed as functional. Summed up:
as §1

The subject of test [9] is Rattus norvegicus. As to the kind of experiment: Androgenic activity in ORX rat model assessed as ventral prostate weight at 1 mg/kg, sc administered 4 days relative to sham-treated control. The test is classed as functional, Prostate gland. Conditions: route subcutaneous. The method in brief:
as §1

The subject of test [10] is Rattus norvegicus. Put plainly: Anabolic activity in ORX rat model assessed as levator ani muscle weight at 1 mg/kg, sc administered 4 days relative to sham-treated control. The test is classed as functional. The conditions noted are these: route subcutaneous. The method in brief:
as §1

As for `CN1C(=O)N(c2ccc(C#N)c(C(F)(F)F)c2)C(=O)[C@]1(C)c1ccc(O)cc1`, the Activity was 5% in the test on Rattus norvegicus [1] and -5% in the test with Rattus norvegicus [2].
As to `COc1cc(N2C(=O)N(C)[C@](C)(c3ccc(O)cc3)C2=O)ccc1C#N`, the values for the Activity in the test with Rattus norvegicus [3] and in the test with Rattus norvegicus [4] were 30% and 132%, respectively.
As for `CN1C(=S)N(c2ccc(Cl)c(Cl)c2)C(=O)C1(C)c1ccc(O)cc1` (racemic), the Activity is on record as 0% in the test on Rattus norvegicus [1] and 13% with Rattus norvegicus [2].
Turning to `CN1C(=S)N(c2ccc(C#N)c(C(F)(F)F)c2)C(=O)C1(C)c1ccc(O)cc1` (racemic), the Activity with Rattus norvegicus [1] is 4%; with Rattus norvegicus [2] it was 12%.
Consider `C=CCN1C(=O)N(c2ccc(C#N)c(C(F)(F)F)c2)C(=O)C1(C)c1ccc(O)cc1` (racemic), for which the Activity in the test on Rattus norvegicus [1] is reported as -3%; in the test on Rattus norvegicus [2], 15%.
In the same order, the values of `C#CCN1C(=O)N(c2ccc(C#N)c(C(F)(F)F)c2)C(=O)C1(C)c1ccc(O)cc1` (racemic) are 19% and 95%.
Turning to `CN1C(=O)N(c2ccc(Cl)c(Cl)c2)C(=O)C1(C)c1ccc(O)cc1` (racemic), the Activity is 0% in the test with Rattus norvegicus [1] and 12% in the test with Rattus norvegicus [2].
Turning to `CN1C(=O)N(c2ccc(C#N)c(C(F)(F)F)c2)C(=O)C1(C)c1ccc(O)cc1` (racemic), the Activity was determined as 14% with Rattus norvegicus [1] and 84% with Rattus norvegicus [2].
On to `COc1cc(N2C(=O)N(C)C(C)(c3ccc(O)cc3)C2=O)ccc1C#N` (racemic), for which the Activity with Rattus norvegicus [1] stood at 51%; with Rattus norvegicus [2] it was 96%.
In the case of `Cc1c(N2C(=O)N(C)C(C)(c3ccc(O)cc3)C2=O)ccc(C#N)c1Cl` (racemic), the Activity in the test with Rattus norvegicus [1] is given as 12%; with Rattus norvegicus [2], 82%.
As for `CCC(=O)O[C@H]1CC[C@H]2[C@@H]3CCC4=CC(=O)CC[C@]4(C)[C@H]3CC[C@]12C` [TESTOSTERONE PROPIONATE], the Activity was 130% in the test on Rattus norvegicus [5]; 130% in the test with Rattus norvegicus [6]; 0.2 mg/kg in the test with Rattus norvegicus [7]; 0.3 mg/kg in the test on Rattus norvegicus [8]; 73% in the test on Rattus norvegicus [9]; 99% in the test on Rattus norvegicus [10].

(Values after ChEMBL document CHEMBL2176865, “Discovery of diarylhydantoins as new selective androgen receptor modulators” (J Med Chem, 2012).)
